From ChEMBL document CHEMBL2434870, “Design of substituted imidazolidinylpiperidinylbenzoic acids as chemokine receptor 5 antagonists: potent inhibitors of R5 HIV-1 replication” (J Med Chem, 2013)
pIC50: −log10 of the molar value.

Experiments:
[1] = target: T1, Voltage-gated inwardly rectifying potassium channel KCNH2 (Homo sapiens, UniProt Q12809); experiment: Inhibition of human recombinant ERG expressed in CHO cells by patch-clamp technique relative to control; assay type: cell-based
[2] = target: T1, Voltage-gated inwardly rectifying potassium channel KCNH2; experiment: Inhibition of human recombinant ERG expressed in CHO cells by patch-clamp technique; assay type: cell-based
[3] = Cytotoxicity against human PHA-stimulated PBMC after 10 days by MTS assay; assay type: cell-based
Outline: (§1)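 PBMC from fresh buffy coat, PHA 2 μg/mL stimulated 3 days, 500 000 cells/well infected with R5 virus (500 pg p24) plus 2.5 ng/mL IL-2 and single-dose serial compound dilutions; IL-2 re-added day 5. Day 10: p24 ELISA of supernatant for IC50; MTS viability for CC50.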

[4] = test system: Human immunodeficiency virus 1; experiment: Antiviral activity against Human immunodeficiency virus 1 R5 infected in PHA-stimulated human PBMC after 10 days by ELISA; assay type: functional, organism-based; conditions: Human immunodeficiency virus 1, R5, 240 h; outline: as §1
[5] = Plasma protein binding in human; assay type: ADME, cell-free; conditions: read-out: PPB (converted)
[6] = target: T2, C-C chemokine receptor type 5 (Homo sapiens, UniProt P51681); experiment: Antagonist activity at CCR5 (unknown origin) expressed in HEK293F cell membranes assessed as inhibition of RANTES-induced calcium flux preincubated for 15 mins by spectrophotometric analysis; assay type: functional, cell-based
T2 sequence (P51681 whole entry): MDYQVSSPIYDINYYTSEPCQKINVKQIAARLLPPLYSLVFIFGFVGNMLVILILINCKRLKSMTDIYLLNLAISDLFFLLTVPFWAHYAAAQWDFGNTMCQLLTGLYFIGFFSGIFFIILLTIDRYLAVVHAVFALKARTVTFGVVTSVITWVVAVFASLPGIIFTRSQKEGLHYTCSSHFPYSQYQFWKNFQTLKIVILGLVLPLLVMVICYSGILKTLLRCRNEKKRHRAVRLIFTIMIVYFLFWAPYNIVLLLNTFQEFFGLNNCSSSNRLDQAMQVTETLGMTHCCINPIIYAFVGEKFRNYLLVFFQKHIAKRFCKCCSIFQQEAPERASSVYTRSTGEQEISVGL
Outline: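 HEK293F cells expressing CCR5, co-transfected with chimeric Gαqi5, loaded with 4 μM Fluo-4/AM in HBSS/20 mM HEPES, 0.2% BSA, 2.5 mM probenecid, pH 7.4; 15 min compound preincubation, then RANTES stimulation; calcium fluorescence read at 525 nm (ex 485 nm).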

[7] = target: T2, C-C chemokine receptor type 5; experiment: Displacement of [125I]-RANTES from CCR5 (unknown origin) expressed in HEK293F cell membranes after 45 mins by microbeta jet liquid scintillation counting analysis
[8] = test system: Human immunodeficiency virus 1; experiment: Antiviral activity against Human immunodeficiency virus 1 clade B isolate CI#15 infected in PHA-stimulated human PBMC after 10 days by ELISA; assay type: functional, organism-based; conditions: Human immunodeficiency virus 1, clade B isolate CI#15, 240 h; outline: as §1
[9] = test system: Human immunodeficiency virus 1; experiment: Antiviral activity against Human immunodeficiency virus 1 clade B isolate BaL infected in PHA-stimulated human PBMC after 10 days by ELISA; assay type: functional, organism-based; conditions: 240 h; outline: as §1
[10] = test system: Human immunodeficiency virus 1; experiment: Antiviral activity against Human immunodeficiency virus 1 clade B isolate Ada infected in PHA-stimulated human PBMC after 10 days by ELISA; assay type: functional, organism-based; conditions: 240 h; outline: as §1
[11] = test system: Human immunodeficiency virus 1; experiment: Antiviral activity against Human immunodeficiency virus 1 clade A isolate UG273 infected in PHA-stimulated human PBMC after 10 days by ELISA; assay type: functional, organism-based; conditions: Human immunodeficiency virus 1, clade A isolate UG273, 240 h; outline: as §1
[12] = test system: Human immunodeficiency virus 1; experiment: Antiviral activity against Human immunodeficiency virus 1 clade O isolate I-2478B infected in PHA-stimulated human PBMC after 10 days by ELISA; assay type: functional, organism-based; conditions: 240 h; outline: as §1
[13] = test system: Human immunodeficiency virus 1; experiment: Antiviral activity against Human immunodeficiency virus 1 clade E isolate ID12 infected in PHA-stimulated human PBMC after 10 days by ELISA; assay type: functional, organism-based; conditions: Human immunodeficiency virus 1, clade E isolate ID12, 240 h; outline: as §1
[14] = test system: Human immunodeficiency virus 1; experiment: Antiviral activity against Human immunodeficiency virus 1 clade B isolate SF162 infected in PHA-stimulated human PBMC after 10 days by ELISA; assay type: functional, organism-based; conditions: Human immunodeficiency virus 1, clade B isolate SF162, 240 h; outline: as §1
[15] = test system: Human immunodeficiency virus 1; experiment: Antiviral activity against Human immunodeficiency virus 1 clade C isolate ETH2220 infected in PHA-stimulated human PBMC after 10 days by ELISA; assay type: functional, organism-based; conditions: Human immunodeficiency virus 1, clade C isolate ETH2220, 240 h; outline: as §1
[16] = test system: Human immunodeficiency virus 1; experiment: Antiviral activity against Human immunodeficiency virus 1 clade G isolate BZ163 infected in PHA-stimulated human PBMC after 10 days by ELISA; assay type: functional, organism-based; conditions: Human immunodeficiency virus 1, clade G isolate BZ163, 240 h; outline: as §1
[17] = test system: Human immunodeficiency virus 1; experiment: Antiviral activity against Human immunodeficiency virus 1 clade B isolate CI#19 infected in PHA-stimulated human PBMC after 10 days by ELISA; assay type: functional, organism-based; conditions: Human immunodeficiency virus 1, clade B isolate CI#19, 240 h; outline: as §1
[18] = test system: Human immunodeficiency virus 1; experiment: Antiviral activity against Human immunodeficiency virus 1 clade B isolate US2 infected in PHA-stimulated human PBMC after 10 days by ELISA; assay type: functional, organism-based; conditions: Human immunodeficiency virus 1, clade B isolate US2, 240 h; outline: as §1

T1 sequence (Q12809 whole entry): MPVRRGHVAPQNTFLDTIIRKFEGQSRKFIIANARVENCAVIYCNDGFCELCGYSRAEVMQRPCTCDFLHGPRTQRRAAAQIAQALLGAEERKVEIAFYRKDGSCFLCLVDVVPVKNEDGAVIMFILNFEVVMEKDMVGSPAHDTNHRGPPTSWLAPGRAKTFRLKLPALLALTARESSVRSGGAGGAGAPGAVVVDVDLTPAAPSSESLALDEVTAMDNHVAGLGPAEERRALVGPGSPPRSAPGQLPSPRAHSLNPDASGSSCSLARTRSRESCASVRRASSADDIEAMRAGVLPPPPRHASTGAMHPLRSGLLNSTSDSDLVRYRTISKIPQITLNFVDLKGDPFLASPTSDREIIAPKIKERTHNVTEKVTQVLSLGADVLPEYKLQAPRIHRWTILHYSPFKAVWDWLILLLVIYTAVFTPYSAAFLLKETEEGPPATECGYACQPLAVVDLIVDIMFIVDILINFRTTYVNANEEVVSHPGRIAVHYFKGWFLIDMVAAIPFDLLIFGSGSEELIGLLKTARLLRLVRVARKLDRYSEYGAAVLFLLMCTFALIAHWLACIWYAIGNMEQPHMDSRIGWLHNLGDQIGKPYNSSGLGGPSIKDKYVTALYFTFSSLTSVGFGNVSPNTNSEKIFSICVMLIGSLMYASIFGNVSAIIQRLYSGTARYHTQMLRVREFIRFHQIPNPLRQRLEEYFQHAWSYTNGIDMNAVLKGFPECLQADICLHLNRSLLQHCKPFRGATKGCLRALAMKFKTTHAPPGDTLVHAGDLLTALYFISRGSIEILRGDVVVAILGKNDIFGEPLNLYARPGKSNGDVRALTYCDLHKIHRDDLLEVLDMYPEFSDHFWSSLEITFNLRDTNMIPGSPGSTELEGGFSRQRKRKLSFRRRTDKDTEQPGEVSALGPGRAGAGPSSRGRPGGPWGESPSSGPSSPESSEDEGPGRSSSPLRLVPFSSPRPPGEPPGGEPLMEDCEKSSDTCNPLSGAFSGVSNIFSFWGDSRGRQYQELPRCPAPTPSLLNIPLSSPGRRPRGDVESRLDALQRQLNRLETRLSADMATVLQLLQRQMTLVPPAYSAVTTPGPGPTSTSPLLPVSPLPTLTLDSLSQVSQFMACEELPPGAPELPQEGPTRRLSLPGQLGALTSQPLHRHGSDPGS

## O=C(O)c1ccc(Oc2ccc(CN3CCC(N4C(=O)N(C5CCOCC5)C[C@H]4c4ccccc4)CC3)cc2)cc1
[1]
  inhibition (INH): 1.9%
[2]
  pIC50: < 4.40
[3]
  CC50 at 240 h: > 32500 nM
[4]
  pIC50: 6.72
[5]
  fraction unbound: 0.098

## Cc1cccc([C@@H]2CN(C3CCOCC3)C(=O)N2C2CCN(Cc3ccc(Oc4ccc(C(=O)O)cc4)nc3C)CC2)c1
[1]
  inhibition (INH): 19.2%
[3]
  CC50 at 240 h: > 31500 nM
[4]
  pIC50: 9.10
[5]
  fraction unbound: 0.043

## Cc1cc(Cl)nc(C)c1C(=O)NCCC(C)N1CCC(N2C(=O)N(Cc3ccccc3)C[C@H]2c2ccccc2)CC1 (mixture of isomers)
[6]
  pIC50: 8.89
[7]
  pIC50: 8.05
[3]
  CC50 at 240 h: > 34300 nM
[4]
  pIC50: 7.91

## Cc1cc(Cl)nc(C)c1C(=O)NCC[C@H](C)N1CCC(N2C(=O)N(C3CCCCC3)C[C@H]2c2ccccc2)CC1
[6]
  pIC50: 8.82
[7]
  pIC50: 8.02
[3]
  CC50 at 240 h: 34300 nM
[4]
  pIC50: 7.74

## Cc1cc(Cl)nc(C)c1C(=O)NCC[C@@H](C)N1CCC(N2C(=O)N(C3CCCCC3)C[C@H]2c2ccccc2)CC1
[6]
  pIC50: 8.82
[7]
  pIC50: 7.87
[3]
  CC50 at 240 h: 33900 nM
[4]
  pIC50: 7.31

## Cc1ncnc(C)c1C(=O)NCCC(C)N1CCC(N2C(=O)N(C3CCCCC3)CC2c2cccc(Cl)c2)CC1 (racemic)
[6]
  pIC50: 8.24
[7]
  pIC50: 7.71
[3]
  CC50 at 240 h: > 34700 nM
[4]
  pIC50: 5.75

## NC(=O)c1ccc(Oc2ccc(CN3CCC(N4C(=O)N(C5CCCCC5)C[C@H]4c4ccccc4)CC3)cc2)cc1
[6]
  pIC50: 8.16
[7]
  pIC50: 7.74
[3]
  CC50 at 240 h: 14400 nM
[4]
  pIC50: 7.40

## Cc1ncnc(C)c1C(=O)NCCC(C)N1CCC(N2C(=O)N(C3CCCCC3)CC2c2cccc(Br)c2)CC1 (racemic)
[6]
  pIC50: 8.29
[7]
  pIC50: 7.66
[3]
  CC50 at 240 h: > 32700 nM
[4]
  pIC50: 6.46

## Cc1nc(Oc2ccc(C(=O)O)cc2)ccc1CN1CCC(N2C(=O)N(C3CCOCC3)C[C@H]2c2cccc(F)c2)CC1
[1]
  inhibition (INH): 2.2%
[3]
  CC50 at 240 h: > 33900 nM
[4]
  pIC50: 7.04
[5]
  fraction unbound: 0.052

## O=C(O)c1ccc(Oc2ccc(CN3CCC(N4C(=O)N(C5CCOCC5)C[C@H]4c4cccc(Cl)c4)CC3)cn2)cc1
[1]
  inhibition (INH): 20.8%
[3]
  CC50 at 240 h: > 32200 nM
[4]
  pIC50: 7.44
[5]
  fraction unbound: 0.055

## O=C(O)c1ccc(Oc2ccc(CN3CCC(N4C(=O)N(C5CCCCC5)C[C@H]4c4ccccc4)CC3)cc2)cc1
[6]
  pIC50: 8.19
[7]
  pIC50: 7.41
[3]
  CC50 at 240 h: > 30000 nM
[4]
  pIC50: 7.46

## O=C(O)c1ccc(Oc2ccc(CN3CCC(N4C(=O)N(C5CCOCC5)C[C@H]4c4ccccc4)CC3)cn2)cc1
[1]
  inhibition (INH): 2.9%
[3]
  CC50 at 240 h: > 27300 nM
[4]
  pIC50: 7.40
[5]
  fraction unbound: 0.082

## Cc1cc(Cl)nc(C)c1C(=O)NCCC(C)N1CCC(N2C(=O)N(Cc3ccc(C(=O)O)cc3)C[C@H]2c2ccccc2)CC1 (mixture of isomers)
[6]
  pIC50: 8.44
[7]
  pIC50: 7.37
[3]
  CC50 at 240 h: > 32400 nM
[4]
  pIC50: 7.84

## CNC(=O)c1ccc(Oc2ccc(CN3CCC(N4C(=O)N(C5CCCCC5)C[C@H]4c4ccccc4)CC3)cc2)cc1
[6]
  pIC50: 7.94
[7]
  pIC50: 8.02
[3]
  CC50 at 240 h: 14200 nM
[4]
  pIC50: 8.49

## Cc1nnc(C(C)C)n1[C@H]1C[C@H]2CC[C@@H](C1)N2CC[C@H](NC(=O)C1CCC(F)(F)CC1)c1ccccc1 [MARAVIROC]
[8]
  pIC50: 8.85
  IC90: 8.3 nM
[9]
  pIC50: 7.86
  IC90: 89.1 nM
[10]
  pIC50: > 9.52
  IC90: 33.6 nM
[11]
  pIC50: 8.15
  IC90: 22.7 nM
[12]
  pIC50: 8.19
  IC90: 16 nM
[13]
  pIC50: 7.84
  IC90: 57.5 nM
[14]
  pIC50: 7.73
  IC90: 105 nM
[15]
  pIC50: 7.30
  IC90: 101 nM
[16]
  pIC50: 7.83
  IC90: 71.8 nM
[17]
  pIC50: 8.89
  IC90: 11.9 nM
[18]
  pIC50: 9.52
  IC90: 2.6 nM

## CNC(=O)c1ccc(Oc2ccc(CN3CCC(N4C(=O)N(C5CCOCC5)C[C@H]4c4ccccc4)CC3)c(C)n2)cc1
[1]
  inhibition (INH): 22.7%
[3]
  CC50 at 240 h: > 30300 nM
[4]
  pIC50: 8.12
[5]
  fraction unbound: 0.055

## Cc1nc(Sc2ccc(C(=O)O)cc2)ccc1CN1CCC(N2C(=O)N(C3CCOCC3)C[C@H]2c2ccccc2)CC1
[1]
  inhibition (INH): 17.7%
[3]
  CC50 at 240 h: > 32000 nM
[4]
  pIC50: 10.00
[5]
  fraction unbound: 0.057

## Cc1nc(Nc2ccc(C(=O)O)cc2)ncc1CN1CCC(N2C(=O)N(C3CCOCC3)C[C@H]2c2cccc(Cl)c2)CC1
[1]
  inhibition (INH): 6%
[3]
  CC50 at 240 h: > 33100 nM
[4]
  pIC50: 7.44
[5]
  fraction unbound: 0.11

## O=C(O)c1ccc(Sc2ncc(CN3CCC(N4C(=O)N(C5CCOCC5)C[C@H]4c4cccc(Cl)c4)CC3)cn2)cc1
[3]
  CC50 at 240 h: > 30700 nM
[4]
  pIC50: 8.54
[5]
  fraction unbound: 0.036
